Assay [1] can be described thus: Selectivity ratio of IC50 for human thymidylate kinase to IC50 for Pseudomonas aeruginosa thymidylate kinase. The method, boiled down: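 Compound tested at 0.39–200 μM. Reaction 2 min at room temperature, then ADP detection reagents 30 min. Fluorescence read at ex 485/em 535 nm, corrected using 5 μM ADP interference controls and no-enzyme controls. Result is the ratio against the PaTMK coupled-assay IC50.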

For assay [2], the target named is T1, Thymidylate kinase (Homo sapiens) (UniProt P23919).
T1 sequence (whole entry): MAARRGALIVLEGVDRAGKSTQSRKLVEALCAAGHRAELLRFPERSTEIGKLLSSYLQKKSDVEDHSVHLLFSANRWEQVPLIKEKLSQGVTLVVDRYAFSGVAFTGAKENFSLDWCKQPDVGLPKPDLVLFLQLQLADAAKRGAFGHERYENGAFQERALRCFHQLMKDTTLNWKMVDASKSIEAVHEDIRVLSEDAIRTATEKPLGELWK
As to the kind of experiment: Inhibition of human thymidylate kinase using dTMP as substrate at 200 uM after 30 mins by fluorescence analysis. In a few lines:
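Inhibitor range 0.39–200 μM. Reaction runs 2 min at room temperature, then ADP-detection reagents for 30 min. Read-out is fluorescence at ex 485/em 535 nm. Percent inhibition is corrected using no-enzyme and 5 μM ADP interference controls.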

In assay [3] the target is T2, Thymidylate kinase (Homo sapiens, UniProt P23919).
T2 sequence (P23919 whole entry): T1 sequence (whole entry)
As to the kind of experiment: Inhibition of human thymidylate kinase using dTMP as substrate after 30 mins by fluorescence analysis.

Assay [4] relates to Pseudomonas aeruginosa. Nature of the assay: Antibacterial activity against Pseudomonas aeruginosa PAO1. The format is functional.
Assay [5] relates to Pseudomonas aeruginosa. Nature of the assay: Antibacterial activity against […], MexXY, MeyZ efflux pump- knock out Pseudomonas aeruginosa PAO280. Format: functional.
Assay [6] can be described thus: Inhibition of Pseudomonas aeruginosa thymidylate kinase expressed in Escherichia coli BL21 (DE3) cells assessed as phosphorylation of dTMP to dTDP after 20 mins by spectrophotometric analysis. The method, boiled down:
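PaTMK from pET15b in E. coli BL21 DE3, purified by HisTrap and Superdex 200, used at 40 nM. dTDP formation was coupled via PK/LDH/NDP kinase to NADH oxidation (A340) over 20 min at 25 °C.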

Assay [7] has as its system BL21-DE3. As to the kind of experiment: Ratio of dFTM IC50 to compound IC50 for Pseudomonas aeruginosa thymidylate kinase expressed in Escherichia coli BL21 (DE3) cells assessed as phosphorylation of TMP to dTDP after 20 mins by spectrophotometric analysis. In a few lines:
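His-tagged P. aeruginosa TMK expressed in E. coli BL21(DE3) and purified (Ni affinity, gel filtration). TMK diluted in buffer; 40 nM enzyme. Coupled PK/LDH/NDP kinase read-out: 2 mM ATP, 54 μM TMP, 2 mM PEP, 0.22 mM NADH, 40 mM HEPES pH 8.0, 80 mM KCl, 1.6 mM MgCl2. A340 decrease followed 20 min at 25 °C. Twenty 1.67-fold dilutions from 200 or 100 μM final. Initial rates relative to EDTA and enzyme-alone controls. IC50 ratio versus reference inhibitor.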

Where only a bound is given, the exact number is not on record here.

In the case of `Cn1c(=O)[nH]c2ncc(-c3cccc(C(=O)NCCCc4ccc(F)cc4)c3)cc21`, the Ratio IC50 in assay [1] is more than 1000. Moreover, in assay [2], the inhibition was 58%. The IC50 in assay [3] was determined as 123 µM; in assay [6], 0.12 µM. For the same compound, the minimal inhibitory concentration (MIC) in assay [4] and in assay [5] was more than 256 µg/mL throughout.
In assay [2], `Cn1c(=O)[nH]c2ncc(-c3cccc(C(N)=O)c3)cc21` registered an inhibition of 12%. The IC50 in assay [3] was more than 200 µM. For the same compound, the MIC in assay [4] and in assay [5] was more than 256 µg/mL in each case. Moreover, in assay [7], the Ratio IC50 was determined as 60.
Turning to `Cn1c(=O)[nH]c2ncc(-c3cccc(C(=O)NCCCc4ccccc4)c3)cc21`, the Ratio IC50 in assay [1] is more than 1000. The compound further showed an inhibition in assay [2] of 43%. For the same compound, the IC50 in assay [3] was more than 200 µM; in assay [6] it was 0.12 µM. Besides, the minimum inhibitory concentration (MIC) in assay [4] and in assay [5] was more than 256 µg/mL each time.

A word on the inhibition: it is the share of the control response that was lost under treatment. As a reminder, the IC50 is the concentration needed to halve the response being measured. As usually defined, the MIC is the lowest concentration that inhibits growth of the organism.

(Values after ChEMBL document CHEMBL1955766, “Structure guided development of novel thymidine mimetics targeting Pseudomonas aeruginosa thymidylate kinase: from hit to lead generation” (J Med Chem, 2012).)
